# Measured values published in paper PMC3949125 (Proteins, 2013).
# What was measured:
# [1] = target: human BCL2 (residues 1–218) (Homo sapiens, UniProt P10415); assay: Isothermal titration calorimetry of BECN1 BH3D-derived peptides binding to BCL2; details: ITC, 25°C, pH 7.5
# Summary of the method: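 Soluble human BCL2 (1–218, C-terminal transmembrane helix removed) and synthetic BH3D-derived peptides (HPLC-purified >95%, mass confirmed by electrospray MS) were co-dialysed against 50 mM HEPES pH 7.5, 150 mM NaCl, 2 mM β-mercaptoethanol. BCL2 sat in the cell and peptide was titrated in at 25°C over 25 injections. Kd came from fitting an independent binding model.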
# [2] = target: Soluble human BCL2 (residues 1-218), lacking the C-terminal transmembrane helix (human, UniProt P10415 1-218); assay: ITC
# Chain of Soluble human BCL2 (residues 1-218), lacking the C-terminal transmembrane helix (P10415 1-218): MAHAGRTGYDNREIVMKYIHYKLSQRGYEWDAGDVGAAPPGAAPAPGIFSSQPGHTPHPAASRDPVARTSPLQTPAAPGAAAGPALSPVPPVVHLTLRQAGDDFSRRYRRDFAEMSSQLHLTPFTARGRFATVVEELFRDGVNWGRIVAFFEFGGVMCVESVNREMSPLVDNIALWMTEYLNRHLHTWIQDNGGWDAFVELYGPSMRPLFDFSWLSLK
# Chain of human BCL2 (residues 1–218) (P10415 1-218): as above
Molecule,Binding to BCL2 (in words) [1],dH [2] [kcal/mol],further results
L116A: BECN1 BH3D-derived peptide with Ala substitution of L116 (DGGTMENLSRRAKVTGDLFDIMSGQT) [Mutant L116A],abolished,,
F123A: BECN1 BH3D-derived peptide with Ala substitution of F123 (DGGTMENLSRRLKVTGDLADIMSGQT) [Mutant F123A],abolished,,
G120E+D121A: BECN1 BH3D-derived peptide with double G120E+D121A substitution (DS) (DGGTMENLSRRLKVTEALFDIMSGQT),abolished,,Binding to BCL2 (in words) ([1]; listed as DS BH3D): does not bind
L112A: BECN1 BH3D-derived peptide with Ala substitution of L112 (DGGTMENASRRLKVTGDLFDIMSGQT) [Mutant L112A],abolished,,
DGGTMENLSRRLKVTGDLFDIMSGQT [human BECN1 BH3D peptide (residues 105-130)],,-4.25 ± 1.55,Kd [2]: 10.4 ± 3.5 µM
"DGGTMENLSRRLQVTGDLFDIMSGQT (peptide, UniProt Q14457 105-130, looked up) [K117Q BECN1 BH3D peptide]",,-5.11 ± 1.1,
"DGGTAENLSRRLKVTGDLFDIMSGQT (peptide, UniProt Q14457 105-130, looked up) [M109A BECN1 BH3D peptide]",,-3.78 ± 0.693,
